Reference: ChEMBL document CHEMBL1240425, “Design and synthesis of chloroquine analogs with anti-breast cancer property” (Eur J Med Chem, 2010)

Columns and labels:
MDA-MB-231 [1] = assay: Antiproliferative activity against human p53, pRB mutant and estrogen receptor deficient MDA-MB-231 cells after 48 hrs by SRB assay; assay type: functional; conditions: MDA-MB-231, 48 h
In short: (§1)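 Cells (5000–10,000/well) preincubated 24 h at 37 °C, 5% CO2; MCF10A kept in mammary epithelial basal medium with MEGM supplements. Seven concentrations from 2–10-fold serial dilutions, with ≤0.1% DMSO vehicle control, were given for 48 h. Cells were TCA-fixed (10% final), then stained with 0.4% SRB. Dye was solubilized in 10 mM Tris base and read at 515–564 nm. GI50 came from variable-slope sigmoidal fits, triplicates, ≥2 experiments.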

MCF7 [2] = assay: Antiproliferative activity against human p53+/- MCF7 cells after 48 hrs by SRB assay; assay type: functional; conditions: MCF7, 48 h; in short: as §1
[3] = Antiproliferative activity against human MCF10A cells after 48 hrs by SRB assay; assay type: cell-based, MCF-10A; in short: as §1
MCF7 [4] = assay: Ratio of GI50 for human MCF10A cells to GI50 for human p53+/- MCF7 cells
MDA-MB-231 [5] = assay: Ratio of compound GI50 to cisplatin GI50 for human p53, pRB mutant and estrogen receptor deficient MDA-MB-231 cells after 48 hrs by SRB assay; assay type: functional
MCF7 [6] = assay: Ratio of compound GI50 to cisplatin GI50 for human p53+/- MCF7 cells after 48 hrs by SRB assay; assay type: functional
MDA-MB-231 [7] = assay: Ratio of GI50 for human MCF10A cells to GI50 for human p53, pRB mutant and estrogen receptor deficient MDA-MB-231 cells

Compound	GI50 (MDA-MB-231 [1]) [µM]	GI50 (MCF7 [2]) [µM]	GI50 at 48 h [3] [µM]	RatioGI50 (MCF7 [4])	RatioGI50 (MDA-MB-231 [5])	RatioGI50 (MCF7 [6])	RatioGI50 (MDA-MB-231 [7])
CN1CCN(CCCNc2ccnc3cc(C(F)(F)F)ccc23)CC1	43.3	30.8	51.7				
FC(F)(F)c1ccc2c(NCCCN3CCCCC3)ccnc2c1	38.6	32.6	48.8				
FC(F)(F)c1ccc2c(NCCCN3CCCC3)ccnc2c1	70.4	36.8	58.6				
CCN(CC)CCCC(C)Nc1ccnc2cc(Cl)ccc12 (stereo not given) [CHLOROQUINE]			81.3				
CCN(CC)CCCNc1ccnc2cc(C(F)(F)F)ccc12	57.1	20.6	45.8				
O=C1C(=O)N(CCCNc2ccnc3cc(C(F)(F)F)ccc23)c2cccc(Cl)c21	50.2	18.8	20.2				
O=C1C(=O)N(CCCNc2ccnc3cc(Cl)ccc23)c2ccccc21	47.6	23.5	35.9				
Clc1ccc2c(NCCCN3CCOCC3)ccnc2c1	40.2	17.2	86.5				
FC(F)(F)c1ccc2c(NCCCN3CCOCC3)ccnc2c1	79.8	38.8	26.5				
Clc1ccc2c(NCCCN3CCCCC3)ccnc2c1	38	17.7	47.8				
O=C1C(=O)N(CCCNc2ccnc3cc(C(F)(F)F)ccc23)c2cccc(Br)c21	49.4	34.4	33.7				
O=C1C(=O)N(CCCNc2ccnc3cc(C(F)(F)F)ccc23)c2ccccc21	54.1	45.3	46.8				
O=C1C(=O)N(CCCNc2ccnc3cc(Cl)ccc23)c2cccc(Cl)c21	55.6	46.7	84.8				

Further compounds by falling GI50 (MDA-MB-231 [1]), results first:

GI50 (MDA-MB-231 [1]) [µM]	GI50 (MCF7 [2]) [µM]	Compound	GI50 at 48 h [3] [µM]	RatioGI50 (MCF7 [4])	RatioGI50 (MDA-MB-231 [5])	RatioGI50 (MCF7 [6])	RatioGI50 (MDA-MB-231 [7])
35	16.6	O=C1C(=O)N(CCCNc2ccnc3cc(Cl)ccc23)c2cc(Br)ccc21	19.9				
29.8	21.4	Clc1ccc2c(NCCCN3CCCC3)ccnc2c1	45.8				
27.8	17.9	CCN(CC)CCCNc1ccnc2cc(Cl)ccc12	65.3				
25.7	17.2	FC(F)(F)c1ccc2c(NCCCN3CCN(c4ccnc5cc(C(F)(F)F)ccc45)CC3)ccnc2c1	30				
19.1	17.1	CN1CCN(CCCNc2ccnc3cc(Cl)ccc23)CC1	16.7				
18.9	7.98	O=C1C(=O)N(CCCNc2ccnc3cc(C(F)(F)F)ccc23)c2cc(Br)ccc21	14.6				
17.4	14.3	O=C1C(=O)N(CCCNc2ccnc3cc(C(F)(F)F)ccc23)c2cc(Cl)ccc21	25.2				
16.8	6.57	O=C1C(=O)N(CCCNc2ccnc3cc(Cl)ccc23)c2cccc(Br)c21	20.8				
15.9	12.8	Clc1ccc2c(NCCCN3CCN(c4ccccc4)CC3)ccnc2c1	12.6				
15.8	7.36	O=C1C(=O)N(CCCNc2ccnc3cc(Cl)ccc23)c2cc(Cl)ccc21	6.88				
9.9	8.75	FC(F)(F)c1ccc2c(NCCCN3CCN(c4ccccc4)CC3)ccnc2c1	19.8				
7.52	5.42	Clc1ccc2c(NCCCN3CCN(c4ccnc5cc(Cl)ccc45)CC3)ccnc2c1	8.72				
6.33	4.99	FC(F)(F)c1ccc2c(N3CCN(CCCNc4ccnc5cc(Cl)ccc45)CC3)ccnc2c1	12.9	2.58	3.7	5.16	2.03
4.31	4.6	FC(F)(F)c1ccc2c(NCCCN3CCN(c4ccnc5cc(Cl)ccc45)CC3)ccnc2c1	8.84	1.92			2.05
